Results taken from ChEMBL document CHEMBL1147441, “A new series of potent oxindole inhibitors of CDK2” (Bioorg Med Chem Lett, 2004).
pIC50: −log10 of the molar value.

Tests used:
SW480 = assay: In vitro inhibition of SW480 (human colon cancer) cell proliferation.; type: functional, cell-based
Method in brief: (§1)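 MTT-based proliferation assay run on tumour cells. IC50 values were taken from a single experiment.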

MDA-MB-435 = assay: In vitro inhibition of MDA MB 435 (human breast cancer) cell proliferation.; type: functional, cell-based; method in brief: as §1
[1] = biological target: Cyclin-dependent kinase 2/cyclin E (Homo sapiens, UniProt P24941); assay: In vitro inhibition of recombinant Cyclin Dependent Kinase-2/Cyclin E.; type: protein-complex assay

How did the pIC50 (SW480) turn out when `COc1cc[nH]c1/C=C1\C(=O)Nc2ccc(F)c(C#C[C@@H](N)[C@@H](C)O)c21` was run?
Its pIC50 is 6.68.

And the pIC50 (MDA-MB-435)?
The pIC50 was 6.52.

And the pIC50 [1]?
Its pIC50 is 8.05.

With `CN[C@H](C#Cc1c(F)ccc2c1/C(=C/c1[nH]ccc1OC)C(=O)N2)CO` as the compound, how does the pIC50 (SW480) read?
The pIC50 was 7.00.

What about the pIC50 (MDA-MB-435) of the same compound?
Its pIC50 is 6.46.

And the pIC50 [1]?
The pIC50 was 8.10.

How did the pIC50 (SW480) turn out when `COc1cc[nH]c1/C=C1\C(=O)Nc2ccc(F)c(C#C[C@@H]3C[C@H](O)CN3)c21` was run?
The pIC50 was 7.05.

And the pIC50 (MDA-MB-435)?
Its pIC50 is 6.96.

What about the pIC50 [1] of the same compound?
The pIC50 was 8.30.

Which results are given for `CN[C@@H](C#Cc1c(F)ccc2c1/C(=C/c1[nH]ccc1OC)C(=O)N2)CO`?
pIC50 (SW480): 7.10; pIC50 (MDA-MB-435): 6.52; pIC50 [1]: 8.40

With `COc1cc[nH]c1/C=C1\C(=O)Nc2ccc(F)c(C#C[C@H](C)O)c21` as the compound, how does the pIC50 (SW480) read?
Its pIC50 is 6.40.

And the pIC50 (MDA-MB-435)?
The pIC50 was 6.72.

And the pIC50 [1]?
The pIC50 was 7.59.
